System: PDE4
Experiment: In vitro PDE4-inhibitory assay
Assay type: biochemical
Details: ratio of IC50 values
In short: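 Fluorescence-polarization kit. Test compound diluted in assay buffer containing 10 % DMSO (dilution solvent, not final), then added to reactions with PDE4 and 200 nM FAM-cAMP for 1 h at room temperature. Binding agent (1:99 in diluent) added for 30 min at RT with slow shaking; FP read at ex 485/em 528 nm. Triplicate per concentration; % activity = (FP−FPb)/(FPt−FPb)×100. IC50 from dose-response fit; ratios taken between IC50s.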

Q: Which “fold higher PDE4 inhibitory effect than isoastilbin” value (versus isoastilbin) does the source give for C[C@@H]1O[C@@H](O[C@H]2C(=O)c3c(O)cc(O)cc3O[C@@H]2c2ccc(O)c(O)c2)[C@H](O)[C@H](O)[C@H]1O [Astilbin] here?
A: 8.9 fold

Q: What about the “fold higher PDE4 inhibitory effect than neoastilbin” value (versus neoastilbin) of the same molecule?
A: 2.9 fold
